Experiments:
[1] = molecular target: T1, A431-CCK2R cell line expressing the human CCK2R (Homo sapiens, UniProt P32239); experiment: Cell uptake; assay type: cell-based; settings: A431-CCK2R cells, 2 h incubation, 0.4 nM
T1 sequence (P32239 1-447): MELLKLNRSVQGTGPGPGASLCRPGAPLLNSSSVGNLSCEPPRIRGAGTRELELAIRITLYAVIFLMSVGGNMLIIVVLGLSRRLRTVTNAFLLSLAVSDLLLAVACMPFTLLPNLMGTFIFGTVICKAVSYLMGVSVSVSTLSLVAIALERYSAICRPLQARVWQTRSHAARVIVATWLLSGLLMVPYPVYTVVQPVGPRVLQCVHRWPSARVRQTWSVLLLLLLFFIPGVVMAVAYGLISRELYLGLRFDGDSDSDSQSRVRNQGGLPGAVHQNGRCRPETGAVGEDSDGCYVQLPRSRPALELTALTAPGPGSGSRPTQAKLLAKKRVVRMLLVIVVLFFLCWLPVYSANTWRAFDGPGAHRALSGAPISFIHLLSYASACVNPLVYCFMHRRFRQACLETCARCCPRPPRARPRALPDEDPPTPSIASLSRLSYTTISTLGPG
Outline: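 A431-CCK2R and A431-mock cells were cultured in DMEM with 10% FBS, penicillin/streptomycin/L-glutamine at 37°C, 5% CO₂. They were seeded at 1.0×10⁶ cells/well and grown 48 h to confluency. Peptides were labelled with ¹⁷⁷LuCl₃ (~50 GBq/µmol) in ascorbate buffer pH 5 with gentisic acid and L-Met, 80°C. Triplicate wells received ~100,000 cpm (0.4 nM) for 2 h. The internalized fraction was gamma-counted as % of total added.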

[2] = Chemical stability in phosphate buffered saline; assay type: physicochemical; settings: PBS at RT, up to/after 4 h incubation
Outline: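 ¹⁷⁷Lu-labelled peptide (120 pmol/mL) was kept in phosphate buffered saline at room temperature. Aliquots were taken at intervals up to […] and analysed by HPLC for percentage intact radiopeptide relative to post-labelling radiochemical purity.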

[3] = Stability against enzymatic degradation in human serum; assay type: in vitro ADME
Outline: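 The ¹⁷⁷Lu-labelled peptide was incubated in human serum at 37°C and sampled at time points up to 24 h. Proteins were precipitated with acetonitrile (1:1.5) and centrifuged; supernatant was diluted 1:1 with water before HPLC for intact radiopeptide. Half-life came from first-order exponential decay fitting.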

[4] = assay type: physicochemical
Outline: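 Labelling used ~2 GBq ¹⁷⁷LuCl₃ in 1 mL dilute HCl, heated at 80°C for 15-25 min. Kits were stored up to 6 months; labelled product was held up to 48 h at room temperature or −20°C. Radiochemical purity was measured by RP-HPLC.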

A431-CCK2R xenografts [5] = experiment: Biodistribution: uptake in receptor-positive tumour xenograft; assay type: in vivo, BALB/c nude mice; settings: 30 min p.i.
Outline: (§1)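 Female and male BALB/c nude mice, 5-6 weeks old, carried A431-CCK2R and A431-mock xenografts in opposite flanks (2×10⁶ cells each). Tumours grew for ~14 days to ~0.2 g. Kit-prepared ¹⁷⁷Lu-peptide, 1 MBq (20 pmol; 50 GBq/µmol), was injected into the tail vein. Groups of five were killed at 30 min, 4 h, 1 d, 2 d, 3 d and 7 d; dissected tissues were gamma-counted and expressed as % IA/g.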

[6] = Biodistribution: uptake in normal organs and tissues; assay type: in vivo, BALB/c nude mice; settings: 30 min p.i.
Outline: as §1

A431-CCK2R xenografts [7] = experiment: Experimental radionuclide therapy, receptor-positive tumour growth; assay type: in vivo, BALB/c nude mice; settings: for mean SGR A431-CCK2R: single i.v. treatment; for TVDT increase by a factor in comparison to the control group: A431-CCK2R tumours
A431-mock xenografts = experiment: Experimental radionuclide therapy, receptor-negative tumour growth; assay type: in vivo, BALB/c nude mice; settings: for mean SGR A431-mock: single i.v. treatment
[8] = Medullary toxicity: white blood cell and platelet counts; assay type: in vivo, BALB/c nude mice
Outline: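 Double-xenografted nude mice were dosed as in the therapy study (saline, 15 or 30 MBq i.v.), n=5. Weekly, 0.1 mL venous blood was drawn from the superficial temporal vein by lancet, up to eight samples per animal. White blood cells and platelets were counted on an automatic haematology analyser. Counts were expressed relative to basal values (week −2 = inoculation; week 0 = treatment).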

[9] = Renal toxicity: creatinine and urea in serum; assay type: in vivo, BALB/c nude mice
Outline: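 The same treated double-xenografted nude mice (saline, 15 or 30 MBq i.v.; n=5) gave weekly venous blood samples. Serum creatinine and urea were measured with specific kits on a semiautomatic biochemical analyser. Values were compared between treated and control groups over weeks from cell inoculation (week −2) onward.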

[10] = 15 MBq, one week after treatment
[11] = 15 MBq group, week 0 (week of treatment)
[12] = 15 MBq group, week -2 (cell inoculation)
[13] = 30 MBq group, week 0 (week of treatment)
[14] = 30 MBq group, week -2 (cell inoculation)

## CSCC[C@H](NC(=O)[C@H](Cc1c[nH]c2ccccc12)NC(=O)[C@H]1CCCCNC(=O)[C@H](NC(=O)CN2CCN(CC(=O)O)CCN(CC(=O)O)CCN(CC(=O)O)CC2)CCC(=O)N[C@@H](C)C(=O)N[C@@H](Cc2ccc(O)cc2)C(=O)N1)C(=O)N[C@@H](CC(=O)O)C(=O)N[C@@H](Cc1ccccc1)C(N)=O [^177Lu-DOTA-cyclo-MG1, metal not drawn]
[1]
  internalized radioligand fraction (% of total): 15.2±2.6%
[2]
  RCP during incubation in PBS: 86%
[3]
  half-life: 30.1 h
[4]; -20°C versus RT
  improvement of RCP by freezer storage: ~ 10%
[4]; during storage of the kits
  degree of Met-oxidation: 3.8-6.1%
[4]; kit storage up to 6 months, n=4
  mean RCP for the different time points after storage of the kits: 89.4±7.9%
[4]; kit-prepared, directly after preparation
  RCP after preparation: 93.3±1.6%
[4]; stored at RT
  RCP at 24 h after preparation: 89.8±2.8%
  RCP up to 4 h after preparation: > 92%
A431-CCK2R xenografts [5]
  maximal tumour uptake: 5.18 % IA/g
[6]
  kidney uptake, maximal value: 1.75 % IA/g
A431-CCK2R xenografts [7]; 15 MBq group (0.6 nmol)
  mean SGR A431-CCK2R: 0.046±0.002
A431-CCK2R xenografts [7]; 30 MBq group (1.2 nmol)
  mean SGR A431-CCK2R: 0.031±0.006
A431-CCK2R xenografts [7]; high activity group (30 MBq)
  TVDT increase by a factor in comparison to the control group: 2.6
A431-CCK2R xenografts [7]; low activity group (15 MBq)
  TVDT increase by a factor in comparison to the control group: 1.8
A431-mock xenografts; 15 MBq group (0.6 nmol)
  mean SGR A431-mock: 0.065±0.006
A431-mock xenografts; 30 MBq group (1.2 nmol)
  mean SGR A431-mock: 0.051±0.006
A431-mock xenografts; A431-mock tumours, high activity group (30 MBq)
  TVDT increase by a factor in comparison to the control group: 1.5
[8]; [10]
  reduction in PLT counts compared to the basal value: 51.2-52.8%
  reduction in WBC counts compared to the basal value: 37.8-40.8%
[8]; 15 MBq, week 2 after treatment, reference 558-1,454
  PLT value: 531±26 ×10^9/L
[8]; 30 MBq, after treatment
  decline of PLT value compared to the basal value: 44.8-58.0%
[8]; 30 MBq, week 1 after treatment
  reduction of WBC value compared to the basal value: 67.2-70.9%
[8]; 30 MBq, week 1 and 2 after treatment
  PLT value below the reference values: 486-530 ×10^9/L
[8]; 30 MBq, week 1 and 2 after treatment, reference 3.11-13.04
  WBC value below the lower reference limit: 2.17-2.94 ×10^9/L
[9]; [11]
  Creatinine (reference value 0.1-0.5): 0.3 ± 0.2 mg/dL
  Urea (reference value 17-38): 26 ± 2 mmol/L
[9]; 15 MBq group, week 1
  Creatinine (reference value 0.1-0.5): 0.2 ± 0.1 mg/dL
  Urea (reference value 17-38): 32 ± 3 mmol/L
[9]; 15 MBq group, week 2
  Creatinine (reference value 0.1-0.5): 0.3 ± 0.1 mg/dL
  Urea (reference value 17-38): 33 ± 2 mmol/L
[9]; 15 MBq group, week 3
  Creatinine (reference value 0.1-0.5): 0.3 ± 0.2 mg/dL
[9]; 15 MBq group, week 4
  Creatinine (reference value 0.1-0.5): 0.5 ± 0.1 mg/dL
[9]; 15 MBq group, week 5
  Creatinine (reference value 0.1-0.5): 0.7 mg/dL
[9]; 15 MBq group, week -1
  Creatinine (reference value 0.1-0.5): 0.2 ± 0.1 mg/dL
  Urea (reference value 17-38): 33 ± 4 mmol/L
[9]; [12]
  Creatinine (reference value 0.1-0.5): 0.2 ± 0.1 mg/dL
  Urea (reference value 17-38): 31 ± 3 mmol/L
[9]; 15 MBq, beginning from week 3 after treatment
  urea above the upper limit of the reference value: 39 to 48 mmol/L
[9]; [13]
  Creatinine (reference value 0.1-0.5): 0.3 ± 0.2 mg/dL
  Urea (reference value 17-38): 32 ± 5 mmol/L
[9]; 30 MBq group, week 1
  Creatinine (reference value 0.1-0.5): 0.3 ± 0.1 mg/dL
  Urea (reference value 17-38): 29 ± 4 mmol/L
[9]; 30 MBq group, week 2
  Creatinine (reference value 0.1-0.5): 0.2 ± 0.1 mg/dL
[9]; 30 MBq group, week 3
  Creatinine (reference value 0.1-0.5): 0.5 ± 0.2 mg/dL
[9]; 30 MBq group, week -1
  Creatinine (reference value 0.1-0.5): 0.2 ± 0.1 mg/dL
  Urea (reference value 17-38): 28 ± 3 mmol/L
[9]; [14]
  Creatinine (reference value 0.1-0.5): 0.2 ± 0.1 mg/dL
  Urea (reference value 17-38): 27 ± 5 mmol/L
[9]; 30 MBq, beginning from week 2 after treatment
  urea levels above the reference limit: 39 to 52 mmol/L
[9]; 30 MBq, beginning from week 4 after treatment
  creatinine levels above the reference limit: 0.6 to 0.8 mg/dL

— PMC6128401 (Molecular pharmaceutics, 2017)
